The source of these data is ChEMBL document CHEMBL4480459, “Acylated Lignans Isolated from Brachanthemum gobicum and Their Trypanocidal Activity” (J Nat Prod, 2019).

Molecules are shown by their SMILES. pIC50: −log10 of the molar value.

A word on the pIC50: it is the negative decadic logarithm of the IC50, by convention in mol/L.

This assay deals with Trypanosoma congolense. Put plainly: Trypanocidal activity against bloodstream form of Trypanosoma congolense IL3000 after 72 hrs by CellTiter-Glo reagent-based luminescence assay. It is filed as functional, organism-based. As to conditions: IL3000, 72 h. The essentials:
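BSF parasites maintained daily in HMI-9 medium. Compounds serially diluted 5-fold in HMI-9 from 25 μg/mL to 1.6 ng/mL and incubated with trypanosomes for 72 h. Viability read by luminescence after CellTiter-Glo addition; IC50 calculated from the dilution series. Pentamidine as positive control.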
(In general: ATP-based viability assays read luminescence as a measure of living cells.)

With `COc1cc([C@@H]2Oc3c(OC)cc(/C=C/C=O)cc3[C@H]2COC(=O)CC(C)C)ccc1O`, the pIC50 is 5.62. The value for `COc1cc([C@@H]2Oc3c(OC)cc(/C=C/COC(C)=O)cc3[C@H]2COC(C)=O)ccc1O` was 4.79; that for `COc1cc([C@@H]2Oc3c(OC)cc(/C=C/COC(=O)CC(C)C)cc3[C@H]2COC(=O)CC(C)C)ccc1O` was 4.87. To `COc1cc([C@@H](OC)[C@H](O)COC(=O)CC(C)C)ccc1O` belongs below 4.60. `COc1cc([C@@H]2Oc3c(OC)cc(/C=C/C=O)cc3[C@H]2COC(C)=O)ccc1O` gave a pIC50 of 5.12.

In the case of `COc1cc([C@@H]2Oc3c(OC)cc(C=O)cc3[C@H]2COC(=O)CC(C)C)ccc1O`, the pIC50 is 4.70.

On to `COc1cc(/C=C/COC(=O)CC(C)C)ccc1O`, for which the pIC50 was below 4.60. Take `COc1cc([C@@H](O)[C@H](O)COC(=O)CC(C)C)ccc1O`: the pIC50 was below 4.60. The value for `COc1cc([C@@H]2Oc3c(OC)cc(C(=O)O)cc3[C@H]2COC(=O)CC(C)C)ccc1O` was below 4.60; that for `C=C(C=O)[C@H](COC(=O)CC(C)C)C(c1ccc(O)c(OC)c1)c1ccc(O)c(OC)c1` was 5.55. The value for `COc1cc(C(=O)[C@@H](COC(=O)CC(C)C)Oc2ccc(/C=C/COC(=O)CC(C)C)cc2OC)ccc1O` was 5.02; that for `COc1cc(C(=O)[C@H](O)COC(=O)CC(C)C)ccc1O` was below 4.60. The value for `COc1cc(C(=O)[C@@H](COC(=O)CC(C)C)c2cc(C=O)cc(OC)c2O)ccc1O` was below 4.60. For the compound `COc1cc([C@@H](O)[C@@H](COC(=O)CC(C)C)Oc2ccc(/C=C/COC(=O)CC(C)C)cc2OC)ccc1O`, the pIC50 is 4.76.

In the case of `COc1cc(/C=C/C=O)ccc1O` [CONIFERYL ALDEHYDE], the pIC50 is below 4.60. `COc1cc(/C=C/C(=O)O)ccc1O` [FERULATE] showed a pIC50 below 4.60. The value for `COc1cc(C=O)ccc1O` [VANILLIN] was below 4.60.
